Assay [1] can be described thus: Inhibition of reconstituted NF-KB p50-p65 heterodimer/DNA interaction after 20 mins by EMSA. Put shortly: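 p50 (10 ng) plus p65 (10 ng) human NF-κB proteins preincubated 20 min at room temperature with varying compound concentrations in buffer TF, 5% glycerol, 1 mM DTT. 0.25 ng 32P-labeled NF-κB site oligo then added for a further 20 min. Bound and free probe separated on 6% native polyacrylamide gel (0.25× TBE, 200 V); autoradiography.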

Assay [2] in a line: Inhibition of NF-KB p50 subunit/DNA interaction after 20 mins by EMSA. The essentials:
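Human NF-κB p50 protein (10 ng) preincubated 20 min at room temperature with varying compound concentrations in buffer TF plus 5% glycerol, 1 mM DTT. Then 0.25 ng 32P-labeled double-stranded NF-κB consensus oligo (5'-CGC TGG GGA CTT TCC ACG G-3') added for 20 min more. Complexes resolved on 6% polyacrylamide gel in 0.25× TBE at 200 V; autoradiography.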

The test system of assay [3] is IB3-1. Kind of assay: Inhibition of NFkappa B in human IB3-1 cells assessed as inhibition of TNF-alpha-induced IL8 mRNA accumulation at 50 uM after 24 hrs by RT-PCR analysis relative to control. Type of assay: cell-based. Put shortly:
(§1)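 IB3-1 CF bronchial cells (ΔF508/W1282X, adeno12/SV40-immortalized) grown in LHC-8 with 5% FBS, without gentamycin, at 37 °C. Exposed to compound and TNF-α (80 ng/ml) for 24 h. Total RNA extracted with TRIzol, oligo(dT)-primed AMV reverse transcription, then 40-cycle real-time PCR with IL-8 primers. IL-8 mRNA expressed relative to uninduced IB3-1 cells; n = 3.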

Assay [4] concerns IB3-1. The assay can be described thus: Inhibition of NFkappa B in human IB3-1 cells assessed as inhibition of TNF-alpha-induced IL8 protein release at 50 uM after 24 hrs relative to control. Type of assay: cell-based. The essentials: (§2)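 IB3-1 CF cells in LHC-8 with 5% FBS treated 24 h with compound plus TNF-α (80 ng/ml). IL-8 released into the culture supernatant measured by singleplex bead immunoassay (Bio-Plex): sample incubated with anti-IL-8 beads, then detection antibody, then streptavidin-phycoerythrin, read against cytokine standards as pg/ml; n = 3.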

The test system of assay [5] is IB3-1. The assay can be described thus: Inhibition of NFkappa B in human IB3-1 cells assessed as inhibition of TNF-alpha-induced IL8 mRNA accumulation at 30 uM after 24 hrs by RT-PCR analysis relative to control. Type of assay: cell-based. Put shortly:
as §1

The test system of assay [6] is IB3-1. Kind of assay: Inhibition of NFkappa B in human IB3-1 cells assessed as inhibition of TNF-alpha-induced IL8 protein release at 10 uM after 24 hrs relative to control. Type of assay: cell-based. The essentials:
as §2

Assay [7] concerns IB3-1. Kind of assay: Inhibition of NFkappa B in human IB3-1 cells assessed as inhibition of TNF-alpha-induced IL8 mRNA accumulation at 10 uM after 24 hrs by RT-PCR analysis relative to control. Type of assay: cell-based. Put shortly:
as §1

Assay [8] relates to IB3-1. Kind of assay: Inhibition of NFkappa B in human IB3-1 cells assessed as inhibition of TNF-alpha-induced IL8 protein release at 30 uM after 24 hrs relative to control. It counts as cell-based. The essentials: as §2

Each structure is given as a SMILES string. Active and inactive are the calls of the source. No cut-off for these calls is given here.

For `Cc1c(CC(=O)N[C@@H](Cc2ccccc2)C(=O)O)c(=O)oc2cc3occ(C(C)(C)C)c3cc12`, the inhibition entry in assay [1] and in assay [2] was “Active” in each case.

Turning to `Cc1c(CC(=O)NC(Cc2ccccc2)C(=O)O)c(=O)oc2c(C)c3occ(C(C)(C)C)c3cc12` (racemic), the inhibition result (in the assay with IB3-1 [3]; in assay [1]; in the assay with IB3-1 [4]; with IB3-1 [5]; in the assay with IB3-1 [8]) was “Active” each time. The inhibition entry in the assay with IB3-1 [6] and in the assay with IB3-1 [7] was “inactive” each time.

Take `Cc1c(CC(=O)NC(Cc2ccccc2)C(=O)O)c(=O)oc2cc3occ(C(C)(C)C)c3cc12` (racemic): the inhibition result in assay [1] and in assay [2] was “Active” in each case.

The values are drawn from ChEMBL document CHEMBL1828539, “Development of a novel furocoumarin derivative inhibiting NF-κB dependent biological functions: design, synthesis and biological effects” (Eur J Med Chem, 2011).
